Reference: ChEMBL document CHEMBL1151962, “Identification of N,1,4,4-tetramethyl-8-{[4-(4-methylpiperazin-1-yl)phenyl]amino}-4,5-dihydro-1H-pyrazolo[4,3-h]quinazoline-3-carboxamide (PHA-848125), a potent, orally available cyclin dependent kinase inhibitor” (J Med Chem, 2009)
In brackets after ≈: the same amount, converted by molar mass.

Tests used:
[1] = Solubility in 5% dextrose; assay type: physicochemical
Cytochrome P450 3A4 = Cytochrome P450 3A4 (Homo sapiens, UniProt P08684); assay: Inhibition of human CYP3A4 assessed as compound remaining by LC/MS/MS analysis; assay type: ADME; set-up: concentration or dose not given beside the values
[2] = Half life in fasted nu/nu mouse at 10 mg/kg, iv by LC/MS/MS analysis; assay type: ADME, organism-based; set-up: dose 10 mg/kg, route intravenous; conditions: in vivo
How it was run: (§1)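 Overnight-fasted male Nu/Nu mice received a single 10 mg/kg dose iv or orally, in 5% dextrose vehicle, given as the hydrochloride salt. Three mice per route. Saphenous vein blood was drawn predose and at 0.083 (iv) or 0.25 (po), 0.5, 1, 6 and 24 h. Samples were spun at 10000g for 3 min at 4 °C, and plasma was stored at -80 °C until analysis.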

[3] = Clearance in fasted nu/nu mouse at 10 mg/kg, iv by LC/MS/MS analysis; assay type: ADME, organism-based; set-up: dose 10 mg/kg, route intravenous; conditions: in vivo; how it was run: as §1
[4] = Volume of distribution at steady state in fasted nu/nu mouse at 10 mg/kg, iv by LC/MS/MS analysis; assay type: ADME, organism-based; set-up: dose 10 mg/kg, route intravenous; conditions: in vivo, read-out: Vdss; how it was run: as §1
[5] = Half life in fasted nu/nu mouse at 10 mg/kg, po by LC/MS/MS analysis; assay type: ADME, organism-based; set-up: dose 10 mg/kg, route oral; conditions: in vivo; how it was run: as §1
[6] = AUC in fasted nu/nu mouse at 10 mg/kg, po LC/MS/MS analysis; assay type: ADME, organism-based; set-up: dose 10 mg/kg, route oral; conditions: plasma; how it was run: as §1
[7] = Oral bioavailability in fasted nu/nu mouse at 10 mg/kg by LC/MS/MS analysis; assay type: ADME, organism-based; conditions: in vivo; how it was run: as §1
Mus musculus = assay: Hepatic blood flow in fasted nu/nu mouse at 10 mg/kg, iv by LC/MS/MS analysis; assay type: ADME, organism-based, Liver; set-up: dose 10 mg/kg, route intravenous; conditions: in vivo
[8] = Cmax in fasted nu/nu mouse at 10 mg/kg, po by LC/MS/MS analysis; assay type: ADME, organism-based; set-up: dose 10 mg/kg, route oral; conditions: in vivo; how it was run: as §1
[9] = Solubility at pH 7; assay type: physicochemical; conditions: buffer
[10] = molecular target: Cyclin-dependent kinase 1/cyclin B1 (Homo sapiens, UniProt P06493); assay: Inhibition of CDK1/Cyclin B
How it was run: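 Biochemical kinase-panel assay against the CDK1/cyclin B complex; IC50 in μM, reported as the mean of two or more experiments.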

A2780 [11] = assay: Effect on cell cycle progression in human A2780 cells assessed as increase in accumulation at […] phase at 1 uM after 24 hrs by flow cytometry; assay type: functional
How it was run: (§2)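 A2780 cells (ECACC) were seeded at 25 000 cells/cm² in RPMI 1640 pH 7.4 with 10% FBS, 2 mM L-glutamine and penicillin-streptomycin, at 37 °C and 5% CO2. After 24 h, cells were exposed to 1 μM compound for 24 h. Floating and trypsin/EDTA-detached cells were pooled and PBS-washed. Samples were split for flow cytometry and BrdU incorporation. Results are expressed versus untreated control cells.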

A2780 [12] = assay: Effect on cell cycle progression in human A2780 cells assessed as decrease in accumulation at S phase at 1 uM after 24 hrs by flow cytometry; assay type: functional; set-up: scale not given: the % may be the effect or the level left; how it was run: as §2
A2780 [13] = assay: Effect on cell cycle progression in human A2780 cells assessed as decrease in accumulation at G2/M phase at 1 uM after 24 hrs by flow cytometry; assay type: functional; set-up: scale not given: the % may be the effect or the level left; how it was run: as §2
A2780 [14] = assay: Inhibition of DNA synthesis in human A2780 cells assessed as decrease in […] incorporation at 1 uM after 24 hrs by flow cytometry; assay type: functional; set-up: scale not given: the % may be the effect or the level left; how it was run: as §2
A2780 [15] = assay: Antitumor activity against human A2780 cells xenografted in nude mouse assessed as tumor growth inhibition at 20 mg/kg, po BID for 10 consecutive days; assay type: functional; set-up: scale not given: the % may be the effect or the level left
How it was run: (§3)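 A2780 human ovarian xenografts were grown in nude mice. Compound was given orally at 20, 30 or 40 mg/kg twice daily for 10 consecutive days. The read-out was tumor growth inhibition.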

A2780 [16] = assay: Antitumor activity against human A2780 cells xenografted in nude mouse assessed as tumor growth inhibition at 30 mg/kg, po BID for 10 consecutive days; assay type: functional; set-up: scale not given: the % may be the effect or the level left; how it was run: as §3
A2780 [17] = assay: Antitumor activity against human A2780 cells xenografted in nude mouse assessed as tumor growth inhibition at 40 mg/kg, po BID for 10 consecutive days; assay type: functional; set-up: scale not given: the % may be the effect or the level left; how it was run: as §3
[18] = Inhibition of PDGFR
[19] = molecular target: Mast/stem cell growth factor receptor Kit (Homo sapiens, UniProt P10721); assay: Inhibition of C-KIT
[20] = molecular target: Vascular endothelial growth factor receptor 3 (Homo sapiens, UniProt P35916); assay: Inhibition of VEGFR3
[21] = molecular target: Serine/threonine-protein kinase Nek6 (Homo sapiens, UniProt Q9HC98); assay: Inhibition of NEK6
[22] = Inhibition of NIM
[23] = molecular target: Fibroblast growth factor receptor 1 (Homo sapiens, UniProt P11362); assay: Inhibition of FGFR1
Fibroblast growth factor receptor 1, sequence (P11362 whole entry): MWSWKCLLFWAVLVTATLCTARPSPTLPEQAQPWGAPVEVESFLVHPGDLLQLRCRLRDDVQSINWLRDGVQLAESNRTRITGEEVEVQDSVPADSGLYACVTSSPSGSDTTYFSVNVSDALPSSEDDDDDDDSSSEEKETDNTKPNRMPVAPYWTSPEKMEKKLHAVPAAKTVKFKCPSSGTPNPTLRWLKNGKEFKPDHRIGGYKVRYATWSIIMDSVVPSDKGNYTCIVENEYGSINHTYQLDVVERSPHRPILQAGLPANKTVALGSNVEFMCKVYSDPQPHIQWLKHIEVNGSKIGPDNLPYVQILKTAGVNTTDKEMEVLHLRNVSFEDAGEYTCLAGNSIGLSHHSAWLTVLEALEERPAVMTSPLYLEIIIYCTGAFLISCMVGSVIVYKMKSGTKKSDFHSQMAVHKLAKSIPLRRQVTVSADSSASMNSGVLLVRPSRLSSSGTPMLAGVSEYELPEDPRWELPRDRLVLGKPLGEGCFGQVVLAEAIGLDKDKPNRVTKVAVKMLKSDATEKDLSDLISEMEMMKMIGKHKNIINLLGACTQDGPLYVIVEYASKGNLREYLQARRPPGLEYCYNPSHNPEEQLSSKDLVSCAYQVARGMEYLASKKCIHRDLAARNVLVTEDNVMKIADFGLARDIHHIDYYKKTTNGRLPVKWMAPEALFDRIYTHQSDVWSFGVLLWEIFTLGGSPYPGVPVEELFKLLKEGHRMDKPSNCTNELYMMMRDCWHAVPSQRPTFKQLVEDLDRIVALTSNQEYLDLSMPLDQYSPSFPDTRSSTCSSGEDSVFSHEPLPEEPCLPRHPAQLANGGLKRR

[24] = molecular target: Proto-oncogene tyrosine-protein kinase receptor Ret (Homo sapiens, UniProt P07949); assay: Inhibition of RET
[25] = Inhibition of SULU1
Aurora kinase B = Aurora kinase B (Homo sapiens, UniProt Q96GD4); assay: Inhibition of Aurora B
[26] = molecular target: RAC-alpha serine/threonine-protein kinase (Homo sapiens, UniProt P31749); assay: Inhibition of AKT1
[27] = molecular target: Cell division cycle 7-related protein kinase (Homo sapiens, UniProt O00311); assay: Inhibition of CDC7
[28] = molecular target: Serine/threonine-protein kinase Chk1 (Homo sapiens, UniProt O14757); assay: Inhibition of CHK1
Serine/threonine-protein kinase Chk1, sequence (O14757 whole entry): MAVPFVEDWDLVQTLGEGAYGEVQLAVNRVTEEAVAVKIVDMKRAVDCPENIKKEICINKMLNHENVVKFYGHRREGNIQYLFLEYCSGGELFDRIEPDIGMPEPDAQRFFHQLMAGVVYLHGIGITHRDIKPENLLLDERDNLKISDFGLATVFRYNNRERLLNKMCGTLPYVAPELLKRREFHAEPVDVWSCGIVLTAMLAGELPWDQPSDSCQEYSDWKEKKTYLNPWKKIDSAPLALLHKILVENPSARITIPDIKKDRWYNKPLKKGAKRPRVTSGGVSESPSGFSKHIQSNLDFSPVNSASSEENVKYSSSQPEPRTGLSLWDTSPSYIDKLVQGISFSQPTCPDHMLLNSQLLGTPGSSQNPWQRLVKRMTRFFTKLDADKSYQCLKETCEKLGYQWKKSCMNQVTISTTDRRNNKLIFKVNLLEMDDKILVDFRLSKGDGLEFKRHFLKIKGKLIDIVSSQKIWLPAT

[29] = Inhibition of CK2
[30] = molecular target: Mitogen-activated protein kinase 1 (Homo sapiens, UniProt P28482); assay: Inhibition of ERK2
[31] = molecular target: Glycogen synthase kinase-3 beta (Homo sapiens, UniProt P49841); assay: Inhibition of GSK3-beta
[32] = molecular target: Insulin-like growth factor 1 receptor (Homo sapiens, UniProt P08069); assay: Inhibition of IGF1R
[33] = molecular target: Inhibitor of nuclear factor kappa-B kinase subunit epsilon (Homo sapiens, UniProt Q14164); assay: Inhibition of IKKi
[34] = molecular target: Inhibitor of nuclear factor kappa-B kinase subunit beta (Homo sapiens, UniProt O14920); assay: Inhibition of IKK2
Insulin receptor = Insulin receptor (Homo sapiens, UniProt P06213); assay: Inhibition of IR
Insulin receptor, sequence (P06213 28-758 limits assumed): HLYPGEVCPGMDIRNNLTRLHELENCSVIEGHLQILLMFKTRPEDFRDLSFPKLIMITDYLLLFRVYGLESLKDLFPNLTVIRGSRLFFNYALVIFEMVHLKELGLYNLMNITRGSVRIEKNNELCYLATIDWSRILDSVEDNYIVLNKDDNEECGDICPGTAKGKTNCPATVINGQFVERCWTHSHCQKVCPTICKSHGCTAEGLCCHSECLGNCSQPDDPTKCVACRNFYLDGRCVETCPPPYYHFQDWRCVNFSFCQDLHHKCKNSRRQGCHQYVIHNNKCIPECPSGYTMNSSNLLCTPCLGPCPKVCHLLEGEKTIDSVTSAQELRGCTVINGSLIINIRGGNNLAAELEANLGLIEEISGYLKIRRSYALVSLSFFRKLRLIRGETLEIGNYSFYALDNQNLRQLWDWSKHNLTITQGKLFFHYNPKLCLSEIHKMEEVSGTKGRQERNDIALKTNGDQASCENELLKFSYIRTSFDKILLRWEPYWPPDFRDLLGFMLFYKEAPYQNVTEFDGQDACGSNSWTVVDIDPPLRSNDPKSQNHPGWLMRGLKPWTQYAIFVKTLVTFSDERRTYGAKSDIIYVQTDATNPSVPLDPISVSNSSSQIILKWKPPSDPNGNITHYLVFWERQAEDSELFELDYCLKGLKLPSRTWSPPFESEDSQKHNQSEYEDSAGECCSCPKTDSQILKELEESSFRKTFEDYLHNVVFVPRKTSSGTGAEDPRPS
Insulin receptor, sequence (P06213 763-1382 limits assumed): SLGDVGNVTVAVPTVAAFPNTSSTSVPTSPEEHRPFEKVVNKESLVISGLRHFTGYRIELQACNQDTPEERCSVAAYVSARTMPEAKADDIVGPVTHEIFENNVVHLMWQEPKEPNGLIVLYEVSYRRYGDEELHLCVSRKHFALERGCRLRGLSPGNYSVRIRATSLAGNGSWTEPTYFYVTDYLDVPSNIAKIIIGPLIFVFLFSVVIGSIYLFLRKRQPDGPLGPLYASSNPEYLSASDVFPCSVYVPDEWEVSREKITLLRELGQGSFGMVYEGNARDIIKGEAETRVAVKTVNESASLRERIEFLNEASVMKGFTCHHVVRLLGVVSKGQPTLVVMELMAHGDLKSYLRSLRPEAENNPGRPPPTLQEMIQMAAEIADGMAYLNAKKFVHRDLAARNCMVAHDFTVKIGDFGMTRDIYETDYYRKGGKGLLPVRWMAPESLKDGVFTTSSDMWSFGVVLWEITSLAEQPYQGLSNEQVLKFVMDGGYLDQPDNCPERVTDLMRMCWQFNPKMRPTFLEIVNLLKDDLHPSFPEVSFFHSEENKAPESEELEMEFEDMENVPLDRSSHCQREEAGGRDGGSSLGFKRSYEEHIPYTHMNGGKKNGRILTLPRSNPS

[35] = molecular target: Tyrosine-protein kinase Lyn (Homo sapiens, UniProt P07948); assay: Inhibition of LYN
[36] = molecular target: MAP kinase-activated protein kinase 2 (Homo sapiens, UniProt P49137); assay: Inhibition of MAPKAPK2
[37] = molecular target: Serine/threonine-protein kinase PAK 4 (Homo sapiens, UniProt O96013); assay: Inhibition of PAK4
Serine/threonine-protein kinase PAK 4, sequence (O96013 whole entry): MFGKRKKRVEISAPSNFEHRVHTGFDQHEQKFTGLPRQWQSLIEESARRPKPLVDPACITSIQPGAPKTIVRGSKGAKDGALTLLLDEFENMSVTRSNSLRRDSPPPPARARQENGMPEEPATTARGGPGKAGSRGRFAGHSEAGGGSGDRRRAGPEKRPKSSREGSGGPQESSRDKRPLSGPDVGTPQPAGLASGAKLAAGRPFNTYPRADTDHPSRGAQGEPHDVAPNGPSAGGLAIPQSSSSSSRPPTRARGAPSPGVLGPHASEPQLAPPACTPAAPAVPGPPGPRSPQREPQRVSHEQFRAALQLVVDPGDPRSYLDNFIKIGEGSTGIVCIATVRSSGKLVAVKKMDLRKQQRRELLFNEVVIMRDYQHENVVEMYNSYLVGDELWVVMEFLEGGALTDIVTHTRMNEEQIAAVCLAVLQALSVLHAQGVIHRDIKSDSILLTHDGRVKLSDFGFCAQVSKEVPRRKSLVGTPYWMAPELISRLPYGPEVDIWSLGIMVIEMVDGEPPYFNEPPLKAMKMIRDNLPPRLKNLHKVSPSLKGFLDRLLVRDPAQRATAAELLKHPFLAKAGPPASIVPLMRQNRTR

[38] = molecular target: 3-phosphoinositide-dependent protein kinase 1 (Homo sapiens, UniProt O15530); assay: Inhibition of PDK1
3-phosphoinositide-dependent protein kinase 1, sequence (O15530 whole entry): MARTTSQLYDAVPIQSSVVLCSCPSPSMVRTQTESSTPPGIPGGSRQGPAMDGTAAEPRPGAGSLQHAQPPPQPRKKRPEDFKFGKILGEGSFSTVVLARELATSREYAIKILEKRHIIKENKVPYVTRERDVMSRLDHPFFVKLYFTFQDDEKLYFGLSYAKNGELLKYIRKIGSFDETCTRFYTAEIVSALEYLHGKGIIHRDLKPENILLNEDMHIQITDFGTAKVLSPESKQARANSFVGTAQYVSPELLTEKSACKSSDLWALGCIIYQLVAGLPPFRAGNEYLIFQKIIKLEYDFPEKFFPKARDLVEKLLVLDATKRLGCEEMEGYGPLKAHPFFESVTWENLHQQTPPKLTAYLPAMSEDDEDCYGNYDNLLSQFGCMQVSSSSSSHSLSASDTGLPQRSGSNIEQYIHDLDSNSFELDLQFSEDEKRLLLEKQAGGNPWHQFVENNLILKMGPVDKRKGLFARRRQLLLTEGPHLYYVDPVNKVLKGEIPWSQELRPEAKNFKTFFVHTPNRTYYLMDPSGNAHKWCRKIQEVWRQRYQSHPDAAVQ

[39] = molecular target: cAMP-dependent protein kinase catalytic subunit alpha (Homo sapiens, UniProt P17612); assay: Inhibition of PKAalpha
[40] = molecular target: Protein kinase C beta type (Homo sapiens, UniProt P05771); assay: Inhibition of PKCbeta
[41] = molecular target: Serine/threonine-protein kinase PLK1 (Homo sapiens, UniProt P53350); assay: Inhibition of PLK1
Serine/threonine-protein kinase PLK1, sequence (P53350 whole entry): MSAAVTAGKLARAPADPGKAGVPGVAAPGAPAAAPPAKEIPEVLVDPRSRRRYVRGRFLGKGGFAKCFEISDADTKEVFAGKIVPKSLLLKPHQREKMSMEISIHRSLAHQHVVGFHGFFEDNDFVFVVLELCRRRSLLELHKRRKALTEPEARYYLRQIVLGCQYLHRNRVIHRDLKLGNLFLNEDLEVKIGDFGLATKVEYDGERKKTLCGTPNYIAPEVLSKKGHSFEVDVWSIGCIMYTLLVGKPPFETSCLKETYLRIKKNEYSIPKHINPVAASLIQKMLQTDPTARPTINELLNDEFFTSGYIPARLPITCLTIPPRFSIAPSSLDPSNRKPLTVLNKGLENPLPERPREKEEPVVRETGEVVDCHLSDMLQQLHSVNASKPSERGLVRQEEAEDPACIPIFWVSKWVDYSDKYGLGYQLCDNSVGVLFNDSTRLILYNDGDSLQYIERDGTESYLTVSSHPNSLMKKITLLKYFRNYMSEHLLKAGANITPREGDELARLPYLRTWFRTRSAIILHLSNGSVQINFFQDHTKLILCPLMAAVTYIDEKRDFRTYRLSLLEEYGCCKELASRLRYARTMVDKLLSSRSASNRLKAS

[42] = molecular target: Mitogen-activated protein kinase 14 (Homo sapiens, UniProt Q16539); assay: Inhibition of P38alpha
Mitogen-activated protein kinase 14, sequence (Q16539 whole entry): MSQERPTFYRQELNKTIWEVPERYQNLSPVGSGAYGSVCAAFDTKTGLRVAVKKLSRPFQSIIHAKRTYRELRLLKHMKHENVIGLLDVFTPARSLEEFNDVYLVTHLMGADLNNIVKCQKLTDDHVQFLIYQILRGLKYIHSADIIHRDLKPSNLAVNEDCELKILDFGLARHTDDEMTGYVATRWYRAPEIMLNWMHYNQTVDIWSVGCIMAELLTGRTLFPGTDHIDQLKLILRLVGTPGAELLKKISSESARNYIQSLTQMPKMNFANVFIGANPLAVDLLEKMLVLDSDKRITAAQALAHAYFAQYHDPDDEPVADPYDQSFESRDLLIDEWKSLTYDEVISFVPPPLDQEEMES

[43] = molecular target: Mitogen-activated protein kinase 11 (Homo sapiens, UniProt Q15759); assay: Inhibition of P38beta
[44] = molecular target: STE20-like serine/threonine-protein kinase (Homo sapiens, UniProt Q9H2G2); assay: Inhibition of STLK2
[45] = molecular target: Vascular endothelial growth factor receptor 2 (Homo sapiens, UniProt P35968); assay: Inhibition of VEGFR2
[46] = molecular target: Tyrosine-protein kinase ZAP-70 (Homo sapiens, UniProt P43403); assay: Inhibition of ZAP-70
Aurora kinase A = molecular target: T1, Aurora kinase A (Homo sapiens, UniProt O14965); assay: Inhibition of Aurora A
T1 sequence (O14965 whole entry): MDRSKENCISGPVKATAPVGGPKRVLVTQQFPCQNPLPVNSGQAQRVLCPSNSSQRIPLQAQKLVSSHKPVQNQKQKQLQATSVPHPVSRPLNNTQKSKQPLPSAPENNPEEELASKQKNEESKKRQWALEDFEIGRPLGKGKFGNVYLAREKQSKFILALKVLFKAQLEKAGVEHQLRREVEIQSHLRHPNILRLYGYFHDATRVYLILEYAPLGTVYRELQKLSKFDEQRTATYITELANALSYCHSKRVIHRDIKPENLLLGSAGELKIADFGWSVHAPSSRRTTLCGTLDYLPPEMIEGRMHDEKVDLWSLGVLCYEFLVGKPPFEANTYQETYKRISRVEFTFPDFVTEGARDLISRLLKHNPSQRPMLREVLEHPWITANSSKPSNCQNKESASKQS

A2780 [47] = assay: Antiproliferative activity against human A2780 cells after 72 hrs by cell Titer_Glo assay; assay type: functional, cell-based; conditions: A2780, 72 h
How it was run: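 A2780 cells were seeded at 10000–30000 cells/cm² in medium with 10% FCS. After 24 h they were treated with serial dilutions of compound, in two replicates. Cell amount was read by Cell Titer Glo 72 h after treatment. IC50 came from sigmoidal fitting.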

With CNC(=O)c1nn(C)c2c1C(C)(C)Cc1cnc(Nc3ccc(N4CCN(C)CC4)cc3)nc1-2.Cl the solubility [1] was 10000 µg/mL, the Activity (Cytochrome P450 3A4) was 85% and the half-life [2] was 2.6 h. For the same compound, the clearance [3] was 31.2 mL/min/kg, the Vd [4] was 4.82 L/kg and the half-life [5] was 2.9 h. The AUC [6] was 8.29 µM·h, the bioavailability [7] was 85% and the Activity (Mus musculus) was 36%. It also gave a Cmax [8] of 2350 nM.
Compound CNC(=O)c1nn(C)c2c1C(C)(C)Cc1cnc(Nc3ccc(N4CCN(C)CC4)cc3)nc1-2 [MILCICLIB] has a solubility [9] of 191 µM (≈ 88 µg/mL), an IC50 [10] of 0.398 µM and an Activity (A2780 [11]) of 49%. For the same compound, the Activity (A2780 [12]) was 68%, the Activity (A2780 [13]) was 40% and the Activity (A2780 [14]) was 75%. The Activity (A2780 [15]) was 53%, the Activity (A2780 [16]) was 76% and the Activity (A2780 [17]) was 91%. The IC50 [18] was 0.579 µM, the IC50 [19] was 0.668 µM and the IC50 [20] was 0.92 µM. It also gave an IC50 [21] of 1.06 µM, an IC50 [22] of 1.17 µM and an IC50 [23] of 1.21 µM. For the same compound, the IC50 [24] was 1.93 µM, the IC50 [25] was 2.87 µM and the IC50 (Aurora kinase B) was 4.17 µM. For the same compound, the IC50 [26] was > 10 µM, the IC50 [27] was > 10 µM and the IC50 [28] was > 10 µM. The IC50 [29] was > 10 µM, the IC50 [30] was > 10 µM and the IC50 [31] was > 10 µM. For the same compound, the IC50 [32] was > 10 µM, the IC50 [33] was > 10 µM and the IC50 [34] was > 10 µM. The IC50 (Insulin receptor) was > 10 µM, the IC50 [35] was > 10 µM and the IC50 [36] was > 10 µM. For the same compound, the IC50 [37] was > 10 µM, the IC50 [38] was > 10 µM and the IC50 [39] was > 10 µM. For the same compound, the IC50 [40] was > 10 µM, the IC50 [41] was > 10 µM and the IC50 [42] was > 10 µM. For the same compound, the IC50 [43] was > 10 µM, the IC50 [44] was > 10 µM and the IC50 [45] was > 10 µM. The IC50 [46] was > 10 µM, the IC50 (Aurora kinase A) was 1.05 µM and the IC50 (A2780 [47]) was 0.2 µM.
